In brackets after ≈: the same amount, converted by molar mass.
Assays:
Assay type in all cases: functional
[1] = test system: Bacillus subtilis; experiment: Antibacterial activity against Bacillus subtilis by NCCLS broth microdilution method
[2] = test system: Staphylococcus aureus; experiment: Antibacterial activity against Staphylococcus aureus by NCCLS broth microdilution method
[3] = test system: Klebsiella pneumoniae; experiment: Antibacterial activity against Klebsiella pneumoniae by NCCLS broth microdilution method
[4] = test system: Pseudomonas aeruginosa; experiment: Antibacterial activity against Pseudomonas aeruginosa by NCCLS broth microdilution method
[5] = test system: Candida albicans; experiment: Antifungal activity against Candida albicans by NCCLS broth microdilution method
Procedure, shortened: (§1)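 MIC90 was taken as the lowest concentration that inhibited 90% of pathogen growth after incubation, reported in μg/mL. Broth dilution followed the NCCLS reference standards: M27-A for yeasts and the proposed standard for conidium-forming filamentous fungi. Fluconazole was the reference drug.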

[6] = test system: Candida parapsilosis; experiment: Antifungal activity against Candida parapsilosis by NCCLS broth microdilution method; procedure, shortened: as §1
[7] = test system: Aspergillus niger; experiment: Antifungal activity against Aspergillus niger by NCCLS broth microdilution method; procedure, shortened: as §1
[8] = test system: Cryptococcus neoformans; experiment: Antifungal activity against Cryptococcus neoformans by NCCLS broth microdilution method; procedure, shortened: as §1
[9] = Bacillus subtilis, read-out: MIC90
[10] = Staphylococcus aureus, read-out: MIC90
[11] = Klebsiella pneumoniae, read-out: MIC90
[12] = Pseudomonas aeruginosa, read-out: MIC90
[13] = Candida albicans, read-out: MIC90
[14] = Lodderomyces parapsilosis, read-out: MIC90
[15] = Aspergillus niger, read-out: MIC90
[16] = Cryptococcus neoformans, read-out: MIC90

SMILES	MIC90 [1, 9]	MIC90 [2, 10]	MIC90 [3, 11]	MIC90 [4, 12]	MIC90 [5, 13]	MIC90 [6, 14]	MIC90 [7, 15]	MIC90 [8, 16]	MIC90 [2]	MIC90 [3]	MIC90 [4]	MIC90 [5]	MIC90 [6]	MIC90 [7]	MIC90 [8]	MIC90 [1]
CO/N=C1\C2CCCC1(C)C(c1cccc(F)c1)NC2c1cccc(F)c1 (configuration not stated)	128 µg/mL (≈ 346 µM)	16 µg/mL (≈ 43.2 µM)	32 µg/mL (≈ 86.4 µM)	32 µg/mL (≈ 86.4 µM)	16 µg/mL (≈ 43.2 µM)	64 µg/mL (≈ 173 µM)	64 µg/mL (≈ 173 µM)	128 µg/mL (≈ 346 µM)	–	–	–	–	–	–	–	–
CC12CCCC(/C1=N\O)C(c1ccc(F)cc1)NC2c1ccc(F)cc1 (configuration not stated)	64 µg/mL (≈ 180 µM)	16 µg/mL (≈ 44.9 µM)	32 µg/mL (≈ 89.8 µM)	64 µg/mL (≈ 180 µM)	16 µg/mL (≈ 44.9 µM)	32 µg/mL (≈ 89.8 µM)	64 µg/mL (≈ 180 µM)	32 µg/mL (≈ 89.8 µM)	–	–	–	–	–	–	–	–
CON=C1C2CC(C)CC1C(c1ccccc1F)NC2c1ccccc1F (stereo in doubt; 55a)	4 µg/mL (≈ 10.8 µM)	–	–	–	–	–	–	–	2 µg/mL (≈ 5.4 µM)	2 µg/mL (≈ 5.4 µM)	8 µg/mL (≈ 21.6 µM)	8 µg/mL (≈ 21.6 µM)	32 µg/mL (≈ 86.4 µM)	16 µg/mL (≈ 43.2 µM)	16 µg/mL (≈ 43.2 µM)	–
CON=C1C2CC(C)CC1C(c1cccc(Cl)c1)NC2c1cccc(Cl)c1 (configuration not stated)	64 µg/mL (≈ 159 µM)	32 µg/mL (≈ 79.3 µM)	32 µg/mL (≈ 79.3 µM)	128 µg/mL (≈ 317 µM)	16 µg/mL (≈ 39.7 µM)	8 µg/mL (≈ 19.8 µM)	32 µg/mL (≈ 79.3 µM)	32 µg/mL (≈ 79.3 µM)	–	–	–	–	–	–	–	–
CC12CCCC(/C1=N\O)C(c1ccc(Cl)cc1)NC2c1ccc(Cl)cc1 (configuration not stated)	> 128 µg/mL	64 µg/mL (≈ 164 µM)	16 µg/mL (≈ 41.1 µM)	> 128 µg/mL	32 µg/mL (≈ 82.2 µM)	64 µg/mL (≈ 164 µM)	64 µg/mL (≈ 164 µM)	32 µg/mL (≈ 82.2 µM)	–	–	–	–	–	–	–	–
CO/N=C1\C2CCCC1(C)C(c1ccc(C)cc1)NC2c1ccc(C)cc1 (configuration not stated)	32 µg/mL (≈ 88.3 µM)	64 µg/mL (≈ 177 µM)	64 µg/mL (≈ 177 µM)	128 µg/mL (≈ 353 µM)	128 µg/mL (≈ 353 µM)	> 128 µg/mL	32 µg/mL (≈ 88.3 µM)	64 µg/mL (≈ 177 µM)	–	–	–	–	–	–	–	–
CC12CCCC(/C1=N\O)C(c1cccc(Cl)c1)NC2c1cccc(Cl)c1 (configuration not stated)	> 128 µg/mL	64 µg/mL (≈ 164 µM)	64 µg/mL (≈ 164 µM)	> 128 µg/mL	64 µg/mL (≈ 164 µM)	64 µg/mL (≈ 164 µM)	> 128 µg/mL	128 µg/mL (≈ 329 µM)	–	–	–	–	–	–	–	–
COc1ccccc1C1NC(c2ccccc2OC)C2(C)CCCC1/C2=N\O (configuration not stated)	64 µg/mL (≈ 168 µM)	64 µg/mL (≈ 168 µM)	128 µg/mL (≈ 336 µM)	128 µg/mL (≈ 336 µM)	> 128 µg/mL	128 µg/mL (≈ 336 µM)	128 µg/mL (≈ 336 µM)	64 µg/mL (≈ 168 µM)	–	–	–	–	–	–	–	–
CC1CC2C(=NO)C(C1)C(c1ccccc1F)NC2c1ccccc1F (stereo in doubt; 49b)	–	–	–	–	–	–	–	–	32 µg/mL (≈ 89.8 µM)	64 µg/mL (≈ 180 µM)	128 µg/mL (≈ 359 µM)	16 µg/mL (≈ 44.9 µM)	32 µg/mL (≈ 89.8 µM)	4 µg/mL (≈ 11.2 µM)	16 µg/mL (≈ 44.9 µM)	32 µg/mL (≈ 89.8 µM)
CO/N=C1\C2CCCC1(C)C(c1cccc(Cl)c1)NC2c1cccc(Cl)c1 (configuration not stated)	128 µg/mL (≈ 317 µM)	64 µg/mL (≈ 159 µM)	32 µg/mL (≈ 79.3 µM)	64 µg/mL (≈ 159 µM)	32 µg/mL (≈ 79.3 µM)	32 µg/mL (≈ 79.3 µM)	128 µg/mL (≈ 317 µM)	64 µg/mL (≈ 159 µM)	–	–	–	–	–	–	–	–
CC1CC2C(=NO)C(C1)C(c1cccc(F)c1)NC2c1cccc(F)c1 (stereo in doubt; 50b)	–	–	–	–	–	–	–	–	32 µg/mL (≈ 89.8 µM)	64 µg/mL (≈ 180 µM)	32 µg/mL (≈ 89.8 µM)	64 µg/mL (≈ 180 µM)	32 µg/mL (≈ 89.8 µM)	32 µg/mL (≈ 89.8 µM)	64 µg/mL (≈ 180 µM)	>128 µg/mL
CO/N=C1\C2CCCC1(C)C(c1ccccc1OC)NC2c1ccccc1OC (configuration not stated)	32 µg/mL (≈ 81.1 µM)	32 µg/mL (≈ 81.1 µM)	32 µg/mL (≈ 81.1 µM)	64 µg/mL (≈ 162 µM)	64 µg/mL (≈ 162 µM)	64 µg/mL (≈ 162 µM)	128 µg/mL (≈ 324 µM)	128 µg/mL (≈ 324 µM)	–	–	–	–	–	–	–	–
COc1cccc(C2NC(c3cccc(OC)c3)C3(C)CCCC2/C3=N\O)c1 (configuration not stated)	128 µg/mL (≈ 336 µM)	128 µg/mL (≈ 336 µM)	> 128 µg/mL	> 128 µg/mL	> 128 µg/mL	> 128 µg/mL	> 128 µg/mL	128 µg/mL (≈ 336 µM)	–	–	–	–	–	–	–	–
CC12CCCC(/C1=N\O)C(c1ccccc1F)NC2c1ccccc1F (configuration not stated)	32 µg/mL (≈ 89.8 µM)	8 µg/mL (≈ 22.4 µM)	16 µg/mL (≈ 44.9 µM)	32 µg/mL (≈ 89.8 µM)	8 µg/mL (≈ 22.4 µM)	8 µg/mL (≈ 22.4 µM)	64 µg/mL (≈ 180 µM)	64 µg/mL (≈ 180 µM)	–	–	–	–	–	–	–	–
CON=C1C2CC(C)CC1C(c1ccccc1Cl)NC2c1ccccc1Cl (stereo in doubt; 58b)	–	–	–	–	–	–	–	–	8 µg/mL (≈ 19.8 µM)	16 µg/mL (≈ 39.7 µM)	16 µg/mL (≈ 39.7 µM)	4 µg/mL (≈ 9.92 µM)	4 µg/mL (≈ 9.92 µM)	2 µg/mL (≈ 4.96 µM)	2 µg/mL (≈ 4.96 µM)	32 µg/mL (≈ 79.3 µM)
CO/N=C1\C2CCCC1(C)C(c1ccccc1Br)NC2c1ccccc1Br (configuration not stated)	64 µg/mL (≈ 130 µM)	64 µg/mL (≈ 130 µM)	64 µg/mL (≈ 130 µM)	128 µg/mL (≈ 260 µM)	64 µg/mL (≈ 130 µM)	32 µg/mL (≈ 65 µM)	32 µg/mL (≈ 65 µM)	128 µg/mL (≈ 260 µM)	–	–	–	–	–	–	–	–
OC(Cn1cncn1)(Cn1cncn1)c1ccc(F)cc1F [FLUCONAZOLE]	–	–	–	–	1 µg/mL (≈ 3.27 µM)	2 µg/mL (≈ 6.53 µM)	4 µg/mL (≈ 13.1 µM)	2 µg/mL (≈ 6.53 µM)	–	–	–	–	–	–	–	–
